Assay [1] addresses T1, Inosine-5'-monophosphate dehydrogenase 2 (Homo sapiens, UniProt P12268). The assay can be described thus: Inhibition of human recombinant inosine monophosphate dehydrogenase type II. An outline of the steps:
(§1)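 Reactions are run either at pH 7.4 (0.1 M K phosphate, 0.5 M KCl, 3 mM EDTA, 10 μg/mL BSA) or at pH 8.0 (0.1 M Tris-HCl, 0.1 M KCl, 3 mM EDTA, 100 μg/mL BSA). DMSO ≤10%, compounds tested up to 100 μM. IC50 from fit of fractional activity = V0/[(I/IC50)^n + 1].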

The target in assay [2] is T1, Inosine-5'-monophosphate dehydrogenase 2. The assay can be described thus: Inhibition of human recombinant type II Inosine Monophosphate Dehydrogenase at 100 uM. An outline of the steps:
as §1

Assay [3] is filed under the species Homo sapiens. Kind of assay: Inhibition of human Lymphocyte proliferation. The IC50 values were determined by interpolation using the cubic spline determination at 10 uM. Format: functional. The gist of the method: (§2)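 Human PBMC are isolated on Ficoll from heparinized blood and plated at 2 × 10^5 cells/well in RPMI-1640 with 5% FCS. Cells are stimulated with PHA (10 μg/mL final) and given compound at time 0, at 4-6 concentrations between 0.001 and 20 μM (tested to 10 μM). Cultures run in quadruplicate for 72 h at 37 °C, 7% CO2, with [3H]thymidine (0.5 μCi/well) for the last 6 h. IC50 by cubic-spline interpolation of the means.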

Assay [4] concerns the target T1, Inosine-5'-monophosphate dehydrogenase 2. The assay can be described thus: Inhibition of human recombinant type II Inosine Monophosphate Dehydrogenase. at pH 8.0. An outline of the steps:
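Recombinant human type II IMPDH (12.5-25 pmol) in 0.1 M Tris-HCl pH 8.0, 0.1 M KCl, 3 mM EDTA, 100 μg/mL BSA. […] IC50 fitted with a Hill equation, fractional activity = V0/[(I/IC50)^n + 1].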

Assay [5] is filed under the species Homo sapiens. Kind of assay: Inhibition of human Lymphocyte proliferation. The IC50 values were determined by interpolation using cubic spline determination. Format: functional. An outline of the steps:
as §2

The next assay relates to Mus musculus. Kind of assay: Tested for the inhibition of murine PFC response at 100 mg/kg dose. Format: functional.

Molecules are shown by their SMILES.

What is called IC50 is the concentration at which inhibition is half-maximal. Take `C/C(=C\Cc1c(C)c(C)c(C)c(Br)c1N)CCC(=O)O`: in assay [1], the IC50 is 0.763 µM.
For the compound `COc1c(C)c(C)c(F)c(Cl)c1C/C=C(\C)CCC(=O)O`, the IC50 in assay [2] is 11.8 µM; in the assay filed under Homo sapiens [3], above 10 µM.
For `C/C(=C\Cc1cc(C)c2c(c1O)C(=O)OC2)CCC(=O)O`, in assay [4], the IC50 amounted to 6.96 µM.
Consider `COc1c(C)c(C)c(C#N)c(O)c1C/C=C(\C)CCC(=O)O`, for which the values for the IC50 (in assay [1]; in the assay filed under Homo sapiens [5]) were 0.534 µM and 1.7 µM, respectively.
As for `C=Cc1c(C)c2c(c(O)c1C/C=C(\C)CCC(=O)O)C(=O)OC2`, the IC50 in assay [1] is 0.00851 µM; in the assay filed under Homo sapiens [5] it was 0.093 µM.
As for `CCc1c2c(c(O)c(C/C=C(\C)CCC(=O)O)c1OC)C(=O)OC2`, the IC50 in assay [4] came out at 0.41 µM; in the assay filed under Homo sapiens [5], 3 µM.
On to `COc1c(C)c2c(c(O)c1C/C=C(\C)CCC(=O)O)C(=O)OC2C` (stereo not drawn), for which the IC50 in assay [4] came out at 0.42 µM; in the assay listed under Homo sapiens [5], 0.6 µM.
On to `C/C(=C\Cc1c(O)c2c(c(C)c1C1CC1)COC2=O)CCC(=O)O`, for which the IC50 was 0.0507 µM in assay [1] and 0.34 µM in the assay listed under Homo sapiens [5].
By inhibition in vivo is commonly meant the change of the read-out against control, counted positive when it falls. On to `COc1c(C)c(C)c(Br)c(O)c1C/C=C(\C)CCC(=O)O`, for which the IC50 in assay [1] stood at 0.0367 µM; in the assay listed under Homo sapiens [5] it was 0.28 µM. The compound further had an inhibition in vivo at 100 mg/kg in the assay on Mus musculus of 5%.
Turning to `C/C(=C\Cc1c(N)cc(C)c(C)c1C)CCC(=O)O`, in assay [1], the IC50 came out at 90.8 µM.
Take `COc1c(C)c(C)c(C)c(O)c1C/C=C(\C)CCC(=O)O`: the IC50 in assay [1] turned out to be 0.959 µM; in the assay listed under Homo sapiens [5] it was 3.7 µM.
For `COc1c(C)c(C)c(Cl)c(N)c1C/C=C(\C)CCC(=O)O`, the IC50 was 0.489 µM in assay [1] and 4.1 µM in the assay filed under Homo sapiens [5]. In addition, in the assay with Mus musculus, the inhibition in vivo at 100 mg/kg came out at 42%.
`C/C(=C\Cc1c(O)c(C)c2c(c1O)C(=O)OC2)CCC(=O)O`: the IC50 is 0.0877 µM in assay [1] and above 10 µM in the assay filed under Homo sapiens [5].
`COc1c(C)c(C)c(C#N)c(N)c1C/C=C(\C)CCC(=O)O`: the IC50 in assay [1] stood at 14.8 µM; in the assay filed under Homo sapiens [5], 4.1 µM.
Regarding `COc1c(C/C=C(\C)CCC(=O)O)c(O)c2c(c1C(N)=O)COC2=O`, the IC50 in assay [4] is above 100 µM; in the assay filed under Homo sapiens [5], above 10 µM.
Take `COc1c(C)c(C)c(F)c(O)c1C/C=C(\C)CCC(=O)O`: the IC50 in assay [1] was 1.08 µM; in the assay listed under Homo sapiens [5], 4.1 µM.
Turning to `COc1c(C)c2c(c(O)c1C/C=C(\C)CCC(=O)O)C(=O)NC2`, the IC50 in assay [4] turned out to be 0.244 µM; in the assay listed under Homo sapiens [5], 1.5 µM.
Turning to `COc1c(C/C=C(\C)CCC(=O)O)cc(N)c(C)c1C`, in assay [1], the IC50 was 17 µM.
Regarding `COc1c(C/C=C(\C)CCC(=O)O)cc([N+](=O)[O-])c(C)c1C`, the half-inhibitory concentration (IC50) in assay [1] is 1.22 µM; in the assay filed under Homo sapiens [5], 9.5 µM.
For `COc1c(C)c2c(c(O)c1C/C=C(\C)CCC(=O)O)C(=O)CC2`, in that order: 0.14 µM and 0.83 µM.
The matching figures for `C/C(=C\Cc1c(O)c2c(c(C)c1C(N)=O)COC2=O)CCC(=O)O`: 0.231 µM and above 10 µM.
Turning to `COc1c(Br)c2c(c(O)c1C/C=C(\C)CCC(=O)O)C(=O)OC2`, the figures for the IC50 (in assay [4]; in the assay listed under Homo sapiens [5]) were 0.975 µM and 4 µM, respectively.
With `COc1c(C)c(C)c(C#N)c(Cl)c1C/C=C(\C)CCC(=O)O`, the IC50 in assay [2] is 0.681 µM; in the assay filed under Homo sapiens [3], above 10 µM.
On to `COc1c(C#N)c2c(c(O)c1C/C=C(\C)CCC(=O)O)C(=O)OC2`, for which the figures for the IC50 (in assay [4]; in the assay listed under Homo sapiens [5]) were above 100 µM and above 10 µM, respectively.
On to `COc1c(C/C=C(\C)CCC(=O)O)cc(Br)c(C)c1C`, for which the IC50 was 0.795 µM in assay [2] and above 10 µM in the assay listed under Homo sapiens [3].
`C/C(=C\Cc1c(C)c(C)c(C)c(Br)c1O)CCC(=O)O`: the IC50 stood at 0.62 µM in assay [1] and 1.65 µM in the assay listed under Homo sapiens [5].
On to `COc1c(C)c(C)c([N+](=O)[O-])c(O)c1C/C=C(\C)CCC(=O)O`, for which, in assay [1], the IC50 is 0.184 µM.
Same read-out and setting: under `COc1c(C/C=C(\C)CCC(=O)O)cc(C#N)c(C)c1C` stands 1.6 µM; under `COc1c(C)c(C)c(OC)c(C/C=C(\C)CCC(=O)O)c1O`, 11.9 µM.
Take `COc1c(C)c(C)c(O)c(Cl)c1C/C=C(\C)CCC(=O)O`: the IC50 is 2.88 µM in assay [2] and above 10 µM in the assay listed under Homo sapiens [3].
For `COc1c(C/C=C(\C)CCC(=O)O)cc(Cl)c(C)c1C`, the IC50 stood at 0.537 µM in assay [1] and 6.7 µM in the assay filed under Homo sapiens [5].
With `C/C(=C\Cc1c(C)c(C)c(C)c([N+](=O)[O-])c1O)CCC(=O)O`, the IC50 in assay [1] worked out at 0.289 µM; in the assay listed under Homo sapiens [5], 3.2 µM.
Turning to `COc1c(C)c(C)c(Cl)c(Cl)c1C/C=C(\C)CCC(=O)O`, the figures for the IC50 (in assay [2]; in the assay listed under Homo sapiens [3]) were 0.557 µM and above 10 µM, respectively.
As to `COc1c(C)c(C)c(C=O)c(O)c1C/C=C(\C)CCC(=O)O`, the IC50 in assay [1] was 1.12 µM; in the assay filed under Homo sapiens [5], 10 µM.
As for `COc1c(C/C=C(\C)CCC(=O)O)cc(S(C)=O)c(C)c1C` (stereo not drawn), the figures for the IC50 (in assay [2]; in the assay filed under Homo sapiens [3]) were above 100 µM and above 10 µM, respectively.
Consider `COc1c(C)c(C)c(I)c(O)c1C/C=C(\C)CCC(=O)O`, for which the figures for the IC50 (in assay [1]; in the assay listed under Homo sapiens [5]) were 0.592 µM and 4.9 µM, respectively.
Consider `COc1c(C)c(C)c([N+](=O)[O-])c(Cl)c1C/C=C(\C)CCC(=O)O`, for which the results for the IC50 (in assay [2]; in the assay listed under Homo sapiens [3]) were 1.8 µM and above 10 µM, respectively.
The matching figures for `COc1c(C)c(C)c(F)c(F)c1C/C=C(\C)CCC(=O)O`: 1.38 µM and above 10 µM.
Turning to `COc1c(C)c(C)c([N+](=O)[O-])c(N)c1C/C=C(\C)CCC(=O)O`, the 50% inhibitory concentration (IC50) in assay [1] came to 0.465 µM; in the assay filed under Homo sapiens [5], 2.8 µM.
For `C/C(=C\Cc1c(O)c2c(c(C)c1C#N)COC2=O)CCC(=O)O`, in that order: 15.5 µM and above 10 µM.
The matching figures for `COc1c(C)c2c(c(O)c1C/C=C(\C)CCC(=O)O)C(=O)SC2`: 0.121 µM and 1.7 µM.
As to `COc1cc2c(c(O)c1C/C=C(\C)CCC(=O)O)C(=O)OC2`, in assay [4], the IC50 is 0.515 µM.
As to `COc1cc(C/C=C(\C)CCC(=O)O)c(OC)c(C)c1C`, in assay [1], the IC50 is 50 µM.
Take `C/C(=C\Cc1c(O)c2c(c(C)c1-c1ccccc1)COC2=O)CCC(=O)O`: the IC50 in assay [1] was 0.13 µM; in the assay filed under Homo sapiens [5], 2.8 µM.
For the compound `C/C(=C\Cc1c(C)c(C)c(C)c(Cl)c1O)CCC(=O)O`, the IC50 in assay [1] amounted to 0.0693 µM; in the assay listed under Homo sapiens [5], 0.36 µM.
Turning to `COc1c(C/C=C(\C)CCC(=O)O)cc(SC)c(C)c1C`, the values for the IC50 (in assay [2]; in the assay filed under Homo sapiens [3]) were 52.3 µM and above 10 µM, respectively.
For `COc1c(C)c(C)c(Br)c(Cl)c1C/C=C(\C)CCC(=O)O`, in that order: 1.04 µM and above 10 µM.
For `COc1c(C)c(C)c(Cl)c(C)c1C/C=C(\C)CCC(=O)O`, in that order: 1.7 µM and above 10 µM.
As to `CCOc1c(C)c2c(c(O)c1C/C=C(\C)CCC(=O)O)C(=O)OC2`, the IC50 turned out to be 0.0898 µM in assay [4] and 0.43 µM in the assay filed under Homo sapiens [5].
Consider `COc1c(C)c(C)c(Cl)c(F)c1C/C=C(\C)CCC(=O)O`, for which the results for the IC50 (in assay [1]; in the assay filed under Homo sapiens [5]) were 0.437 µM and 7.5 µM, respectively. In the assay on Mus musculus, testing at 100 mg/kg gave an inhibition in vivo of 0%.
In the case of `COc1c(C/C=C(\C)CCC(=O)O)cc(O)c(C)c1C`, the IC50 in assay [2] is above 100 µM.
With `COc1c(C)c(C)cc(Cl)c1C/C=C(\C)CCC(=O)O`, the IC50 in assay [2] was 18.8 µM; in the assay filed under Homo sapiens [3], above 10 µM.
Regarding `COc1c(C)c2c(c(O)c1C/C=C(\C)CCC(=O)O)C(=O)OCC2`, the half-inhibitory concentration (IC50) in assay [4] was determined as 0.644 µM; in the assay filed under Homo sapiens [5], 8.6 µM.
In the case of `COc1c(C)c(C)cc(O)c1C/C=C(\C)CCC(=O)O`, in assay [1], the IC50 stood at 51.8 µM.
As to `COc1c(C)c(C)c(Br)c(N)c1C/C=C(\C)CCC(=O)O`, the IC50 in assay [1] came out at 0.462 µM; in the assay listed under Homo sapiens [5], 4.1 µM. The same compound gave an inhibition in vivo at 100 mg/kg in the assay with Mus musculus of 30%.

The values are drawn from ChEMBL document CHEMBL1129445 (J Med Chem, 1996).
